Results as given in ChEMBL document CHEMBL3120077, “Synthesis, structure-activity relationship of iodinated-4-aryloxymethyl-coumarins as potential anti-cancer and anti-mycobacterial agents” (Eur J Med Chem, 2014).
≈ marks a conversion by molar mass, not a printed value.

How the values were obtained:
Type in all cases: functional
[1] = Cytotoxicity against human MDA-MB cells after 24 hrs by MTT assay
Procedure, shortened: (§1)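 Cells seeded at 2×10^4/well, incubated overnight, then exposed 24 h to test concentrations. MTT (5 mg/mL stock) added, 3 h at 37 °C; formazan dissolved in DMSO, absorbance 570 nm. Percent viability inhibition relative to untreated control; IC50 from linear regression of the dose-response line.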

[2] = system: Mycobacterium tuberculosis; assay: Antimicrobial activity against Mycobacterium tuberculosis H37Rv after 5 days by microplate Alamar Blue assay; conditions: 120 h
Procedure, shortened: (§2)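 M. tuberculosis H37Rv was tested in Middlebrook 7H9 broth in a microplate Alamar Blue assay. Compounds were serially diluted on the plate to final concentrations of 100–0.2 µg/mL. Sealed plates were incubated at 37 °C for 5 days. A fresh 1:1 mix of Alamar Blue and 10% Tween 80 was then added, followed by 24 h more incubation. Blue wells were scored as no growth, pink as growth.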

[3] = system: A549; assay: Cytotoxicity against human A549 cells after 24 hrs by MTT assay; procedure, shortened: as §1
[4] = system: Mycolicibacterium phlei; assay: Antimicrobial activity against Mycobacterium phlei after 5 days by microplate Alamar Blue assay; conditions: 120 h
Procedure, shortened: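 Microplate Alamar Blue assay (MABA) in Middlebrook 7H9 broth, compounds serially diluted on plate to final 100–0.2 µg/mL. Plates sealed and incubated 37 °C for 5 days, then 1:1 Alamar Blue/10% Tween 80 added and incubated 24 h more. Blue scored as no growth, pink as growth.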

[5] = system: Mycobacterium tuberculosis; assay: Antimicrobial activity against Mycobacterium tuberculosis; procedure, shortened: as §2
[6] = system: Mycobacterium tuberculosis; assay: Antimicrobial activity against Mycobacterium tuberculosis ATCC 27294 by microplate Alamar Blue assay; procedure, shortened: as §2

SMILES	MIC [1] [µg/mL]	MIC [2] [µg/mL]	MIC [3] [µg/mL]	MIC [4] [µg/mL]	MIC [5] [µg/mL]	MIC [6] [µg/mL]
Cc1ccc2c(COc3ccccc3I)cc(=O)oc2c1C	25 (≈ 61.5 µM)	25 (≈ 61.5 µM)	50 (≈ 123 µM)	50 (≈ 123 µM)		
Cc1cc(=O)oc2cc(OCc3cn(Cc4cc(=O)oc5ccc6ccccc6c45)nn3)ccc12					6.25 (≈ 13.4 µM)	
Cc1cc(=O)oc2cc(OCc3cn(Cc4cc(=O)oc5cc(Cl)ccc45)nn3)ccc12					6.25 (≈ 13.9 µM)	
O=c1cc(COc2cccc(I)c2)c2ccc3ccccc3c2o1	50 (≈ 117 µM)	25 (≈ 58.4 µM)	12.5 (≈ 29.2 µM)	25 (≈ 58.4 µM)		
CN[C@@H]1[C@H](O[C@H]2[C@H](O[C@H]3[C@H](O)[C@@H](O)[C@H](N=C(N)N)[C@@H](O)[C@@H]3N=C(N)N)O[C@@H](C)[C@]2(O)C=O)O[C@@H](CO)[C@H](O)[C@H]1O [STREPTOMYCIN]		6.25 (≈ 10.7 µM)		6.25 (≈ 10.7 µM)		
NC(=O)c1cnccn1 [PYRAZINAMIDE]		3.12 (≈ 25.4 µM)		3.12 (≈ 25.4 µM)		
Cc1ccc2c(COc3ccc(I)cc3)cc(=O)oc2c1C	12.5 (≈ 30.8 µM)	12.5 (≈ 30.8 µM)	12.5 (≈ 30.8 µM)	12.5 (≈ 30.8 µM)		
O=c1cc(COc2ccc(I)cc2)c2ccc3ccccc3c2o1	25 (≈ 58.4 µM)	25 (≈ 58.4 µM)	6.25 (≈ 14.6 µM)	25 (≈ 58.4 µM)		
O=c1cc(COc2ccc(I)cc2)c2c(ccc3ccccc32)o1	25 (≈ 58.4 µM)	25 (≈ 58.4 µM)	6.25 (≈ 14.6 µM)	25 (≈ 58.4 µM)		
COc1ccc2c(COc3cccc(I)c3)cc(=O)oc2c1	50 (≈ 122 µM)	25 (≈ 61.2 µM)	12.5 (≈ 30.6 µM)	50 (≈ 122 µM)		
Cc1ccc2oc(=O)cc(COc3ccccc3I)c2c1	12.5 (≈ 31.9 µM)	12.5 (≈ 31.9 µM)	50 (≈ 127 µM)	> 100		
COc1ccc2oc(=O)cc(COc3cccc(I)c3)c2c1	50 (≈ 122 µM)	25 (≈ 61.2 µM)	12.5 (≈ 30.6 µM)	50 (≈ 122 µM)		
O=C(N/N=C/c1cccc(O)c1)c1cc2ccccc2oc1=O					50 (≈ 162 µM)	
O=c1cc(COc2ccc(I)cc2)c2ccc(Cl)cc2o1	1.56 (≈ 3.78 µM)	1.56 (≈ 3.78 µM)	3.12 (≈ 7.57 µM)	3.12 (≈ 7.57 µM)		
Cc1cc(=O)oc2cc(OCc3cn(Cc4cc(=O)oc5ccc(Cl)cc45)nn3)ccc12					6.25 (≈ 13.9 µM)	
O=c1cc(COc2ccccc2I)c2cc(Cl)ccc2o1	12.5 (≈ 30.3 µM)	6.25 (≈ 15.1 µM)	12.5 (≈ 30.3 µM)	25 (≈ 60.6 µM)		
O=c1cc(COc2ccccc2I)c2ccc(Cl)cc2o1	12.5 (≈ 30.3 µM)	6.25 (≈ 15.1 µM)	12.5 (≈ 30.3 µM)	25 (≈ 60.6 µM)		
O=c1cc(COc2ccccc2I)c2ccc3ccccc3c2o1	25 (≈ 58.4 µM)	50 (≈ 117 µM)	25 (≈ 58.4 µM)	50 (≈ 117 µM)		
O=c1cc(COc2ccc(I)cc2)c2cc(Cl)ccc2o1	1.56 (≈ 3.78 µM)	1.56 (≈ 3.78 µM)	3.12 (≈ 7.57 µM)	3.12 (≈ 7.57 µM)		

SMILES	MIC [1] [µg/mL]	MIC [2] [µg/mL]	MIC [3] [µg/mL]	MIC [4] [µg/mL]	MIC [5] [µg/mL]	MIC [6] [µg/mL]
COc1ccc2oc(=O)cc(COc3ccccc3I)c2c1	25 (≈ 61.2 µM)	12.5 (≈ 30.6 µM)	25 (≈ 61.2 µM)	50 (≈ 122 µM)		
O=c1cc(COc2cccc(I)c2)c2cc(Br)ccc2o1	6.25 (≈ 13.7 µM)	12.5 (≈ 27.3 µM)	6.25 (≈ 13.7 µM)	6.25 (≈ 13.7 µM)		
Cc1ccc2oc(=O)cc(COc3ccc(I)cc3)c2c1	12.5 (≈ 31.9 µM)	12.5 (≈ 31.9 µM)	12.5 (≈ 31.9 µM)	12.5 (≈ 31.9 µM)		
Cc1ccc2c(COc3cccc(I)c3)cc(=O)oc2c1	25 (≈ 63.7 µM)	25 (≈ 63.7 µM)	25 (≈ 63.7 µM)	12.5 (≈ 31.9 µM)		
Cc1ccc2c(COc3ccc(I)cc3)cc(=O)oc2c1	12.5 (≈ 31.9 µM)	25 (≈ 63.7 µM)	12.5 (≈ 31.9 µM)	12.5 (≈ 31.9 µM)		
Cc1ccc2oc(=O)cc(COc3cccc(I)c3)c2c1	25 (≈ 63.7 µM)	25 (≈ 63.7 µM)	25 (≈ 63.7 µM)	12.5 (≈ 31.9 µM)		
O=c1cc(COc2cccc(I)c2)c2ccc(Cl)cc2o1	6.25 (≈ 15.1 µM)	12.5 (≈ 30.3 µM)	6.25 (≈ 15.1 µM)	6.25 (≈ 15.1 µM)		
COc1ccc2oc(=O)cc(COc3ccc(I)cc3)c2c1	25 (≈ 61.2 µM)	25 (≈ 61.2 µM)	6.25 (≈ 15.3 µM)	12.5 (≈ 30.6 µM)		
O=c1cc(COc2cccc(I)c2)c2cc(Cl)ccc2o1	6.25 (≈ 15.1 µM)	12.5 (≈ 30.3 µM)	6.25 (≈ 15.1 µM)	6.25 (≈ 15.1 µM)		
O=c1cc(COc2ccccc2I)c2c(ccc3ccccc32)o1	25 (≈ 58.4 µM)	50 (≈ 117 µM)	25 (≈ 58.4 µM)	50 (≈ 117 µM)		
Cc1ccc2c(COc3cccc(I)c3)cc(=O)oc2c1C	25 (≈ 61.5 µM)	25 (≈ 61.5 µM)	25 (≈ 61.5 µM)	25 (≈ 61.5 µM)		
Cc1ccc2c(COc3ccccc3I)cc(=O)oc2c1	12.5 (≈ 31.9 µM)	12.5 (≈ 31.9 µM)	50 (≈ 127 µM)	> 100		
O=C(Cc1cc(=O)oc2cc(O)ccc12)N/N=C/c1cccc([N+](=O)[O-])c1						6.25 (≈ 17 µM)
O=c1cc(COc2ccccc2I)c2cc(Br)ccc2o1	12.5 (≈ 27.3 µM)	6.25 (≈ 13.7 µM)	12.5 (≈ 27.3 µM)	50 (≈ 109 µM)		
COc1ccc2c(COc3ccc(I)cc3)cc(=O)oc2c1	25 (≈ 61.2 µM)	25 (≈ 61.2 µM)	6.25 (≈ 15.3 µM)	12.5 (≈ 30.6 µM)		
O=c1cc(COc2ccc(I)cc2)c2cc(Br)ccc2o1	3.12 (≈ 6.84 µM)	6.25 (≈ 13.7 µM)	3.12 (≈ 6.84 µM)	6.25 (≈ 13.7 µM)		
COc1ccc2c(COc3ccccc3I)cc(=O)oc2c1	25 (≈ 61.2 µM)	12.5 (≈ 30.6 µM)	25 (≈ 61.2 µM)	50 (≈ 122 µM)		
O=c1cc(COc2cccc(I)c2)c2c(ccc3ccccc32)o1	50 (≈ 117 µM)	25 (≈ 58.4 µM)	12.5 (≈ 29.2 µM)	25 (≈ 58.4 µM)		
